Reference: ChEMBL document CHEMBL1131473, “A novel class of orally active non-peptide bradykinin B2 receptor antagonists. 1. Construction of the basic framework” (J Med Chem, 1998)

Legend:
[1] = Compound at a dose of 10 mg/kg was orally administered to rats and Bioavailability was reported; type: ADME, organism-based; details: rat, in vivo, po, read-out: BA
In short: (§1)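 Male Sprague-Dawley rats (3), starved overnight, given compound orally in 0.5% methocel (0.5 mL/100 g). Femoral-artery blood sampled at 0, 0.5, 1, 2, 4 and 6 h. Intravenous arm used a DMSO solution into the femoral vein, sampled 0 min–6 h. Plasma extracted with CHCl3, dried, reconstituted in MeOH and quantified by HPLC peak area against spiked time-0 plasma standards.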

[2] = tested on: Cavia porcellus; test: In vivo functional antagonistic activity against BK-induced bronchoconstriction in guinea pigs at an oral dose of 1 mg/kg.
In short: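 Male Hartley guinea pigs (470-750 g), fasted, anesthetized with pentobarbital (30 mg/kg ip), ventilated, given alcuronium iv and propranolol sc. BK (5 μg/kg iv) raised pulmonary insufflation pressure, measured by modified Konzett–Rössler. Compound in 0.5% methylcellulose, or vehicle, was given by oesophageal cannula. BK was repeated 30 min later. Response expressed as ΔPIP after drug over ΔPIP before drug ×100; Student's t-test vs control.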

[3] = Compound at a dose of 10 mg/kg was orally administered to rats and Half-life value was reported; type: ADME, organism-based; parameters: dose 10 mg/kg, route oral; details: rat, in vivo, po; in short: as §1
[4] = Compound at a dose of 10 mg/kg was orally administered to rats and Area under curve was reported; type: ADME, organism-based; parameters: dose 10 mg/kg, route oral; details: rat, in vivo, po; in short: as §1
[5] = target: T1, B2 bradykinin receptor (Cavia porcellus, UniProt O70526); test: In vitro for inhibition of specific binding of [3H]BK (0.06 nM) to bradykinin receptor B2 in guinea pig ileum membrane preparations.; type: cell membranes
T1 sequence (O70526 whole entry): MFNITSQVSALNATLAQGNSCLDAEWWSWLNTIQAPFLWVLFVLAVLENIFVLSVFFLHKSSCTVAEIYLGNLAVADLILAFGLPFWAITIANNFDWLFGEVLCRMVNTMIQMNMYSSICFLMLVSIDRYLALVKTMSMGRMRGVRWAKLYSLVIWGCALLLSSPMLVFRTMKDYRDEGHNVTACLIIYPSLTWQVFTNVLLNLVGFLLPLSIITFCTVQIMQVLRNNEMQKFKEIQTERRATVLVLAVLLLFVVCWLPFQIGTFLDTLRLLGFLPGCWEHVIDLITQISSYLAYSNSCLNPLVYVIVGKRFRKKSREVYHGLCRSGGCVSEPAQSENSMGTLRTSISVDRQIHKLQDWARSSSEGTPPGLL
In short: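 Ileal membranes from male Hartley guinea pigs, prepared in TES/1,10-phenanthroline pH 6.8 by 1000g then 100000g spins. Assay buffer held bacitracin, DTT, 1 μM captopril and 0.1% BSA. Membranes (0.2 mg protein/mL) incubated with [3H]BK (final 0.06 nM) and varying compound concentrations for 60 min at room temperature. Bound ligand filtered on GF/B and counted by scintillation; nonspecific binding taken with 1 μM unlabeled BK.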

[6] = Compound at a dose of 10 mg/kg was orally administered to rats and maximum plasma concentration was reported; type: ADME, organism-based; parameters: dose 10 mg/kg, route oral; details: rat, po; in short: as §1

| Structure (SMILES) | IC50 [5] [nM] | also measured |
| --- | --- | --- |
| CCCC(=O)NCC(=O)N(C)c1ccc(Cl)c(COc2cccn3c(Br)c(C)nc23)c1Cl | 8.9 | bioavailability [1]: 90%; inhibition in vivo at 1 mg/kg [2]: 52.7%; half-life [3]: 18 min; AUC [4]: 11700 ng·h/mL; Cmax [6]: 9970 ng/mL |
| Cc1nc2c(OCc3c(Cl)ccc(N(C)C(=O)CNC(=O)CN(C)C)c3Cl)cccn2c1Br | 2.4 | bioavailability [1]: 32.8%; inhibition in vivo at 1 mg/kg [2]: 72.4%; half-life [3]: 18 min; AUC [4]: 940 ng·h/mL; Cmax [6]: 290 ng/mL |
| CCOC(=O)c1c(C)nc2c(OCc3c(Cl)cccc3Cl)cccn12 | > 100000 |  |
| Cc1nc2c(OCc3c(Cl)ccc(N(C)S(C)(=O)=O)c3Cl)cccn2c1Br | 2100 |  |
| C#CCOCc1c(C)nc2c(OCc3c(Cl)cccc3Cl)cccn12 | 7600 |  |
| Cc1nc2c(OCc3c(Cl)ccc(N(C)C(=O)CN)c3Cl)cccn2c1Br | 380 |  |
| COC(=O)N(C)c1ccc(Cl)c(COc2cccn3c(Br)c(C)nc23)c1Cl | 1400 |  |
| Cc1nc2c(OCc3c(F)cccc3Cl)cccn2c1Br | 1500 |  |
| Clc1cccc(Cl)c1COc1cccn2ccnc12 | 31000 |  |
| Cc1nc2c(OCc3c(Cl)cccc3Cl)cccn2c1CO | 7500 |  |
| COCC(=O)N(C)c1ccc(Cl)c(COc2cccn3c(Br)c(C)nc23)c1Cl | 580 |  |
| CC(=O)NC(C)C(=O)N(C)c1ccc(Cl)c(COc2cccn3c(Br)c(C)nc23)c1Cl (centres undefined) | 770 |  |
| CC(=O)N(Cc1c(Cl)cccc1Cl)c1cccn2c(Br)c(C)nc12 | > 100000 |  |
| CC(=O)NCC(=O)N(C)c1ccc(Cl)c(COc2cccn3c(Br)c(C)nc23)c1Cl | 16 |  |
| Cc1nc2c(OCc3c(Cl)cccc3Cl)cccn2c1Br | 230 |  |
| Cc1nc2c(COc3c(Cl)cccc3Cl)cccn2c1Br | > 100000 |  |
| COc1ccc(Cl)c(COc2cccn3c(Br)c(C)nc23)c1Cl | 540 |  |
| CC(=O)Nc1ccc(Cl)c(COc2cccn3c(Br)c(C)nc23)c1Cl | 1800 |  |
| Cc1nc2c(C(=O)Nc3c(Cl)cccc3Cl)cccn2c1Br | > 100000 |  |
| CCN(C(C)=O)c1ccc(Cl)c(COc2cccn3c(Br)c(C)nc23)c1Cl | 150 |  |
| CCN(C)c1ccc(Cl)c(COc2cccn3c(Br)c(C)nc23)c1Cl | 410 |  |
| CC(=O)OCC(=O)N(C)c1ccc(Cl)c(COc2cccn3c(Br)c(C)nc23)c1Cl | 500 |  |
| Cc1nc2c(OCc3c(Cl)ccc(Cl)c3Cl)cccn2c1Br | 490 |  |
| CCC(=O)N(C)c1ccc(Cl)c(COc2cccn3c(Br)c(C)nc23)c1Cl | 72 |  |
